The values below come from ChEMBL document CHEMBL4665738, “Identification of 4-anilino-6-aminoquinazoline derivatives as potential MERS-CoV inhibitors” (Bioorg Med Chem Lett, 2020).

Data set [1] concerns Middle East respiratory syndrome-related coronavirus. The data set can be described thus: Antiviral activity against Middle East respiratory syndrome coronavirus MERS-CoV/KOR/KNIH/002_05_2015 infected in African green monkey Vero cells assessed as reduction in virus induced cytopathic effect after 24 hrs by immunofluorescence assay. In kind it is functional, organism-based. As to conditions: MERS-CoV/KOR/KNIH/002_05_2015, Vero. Background: Cytopathic effects are the visible damage that an infection or toxin causes in cultured cells.

A further data set concerns Vero. The data set can be described thus: Cytotoxicity against African green monkey Vero cells infected with Middle East respiratory syndrome coronavirus MERS-CoV/KOR/KNIH/002_05_2015 assessed as reduction in cell viability. The class given is cell-based. As to conditions: chlorocebus sabaeus.
Data set [2] can be described thus: Cytotoxicity against CHO-K1 cells. To be noted: chinese hamster. The class given is cell-based, Cricetulus griseus. The gist of the method: (§1)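 Cytotoxicity values are given in µM, each against a named cell line: Vero (African green monkey kidney), HFL-1 (human embryonic lung), L929 (NCTC clone 929 mouse fibroblast), NIH 3T3 (mouse embryonic fibroblast) and CHO-K1 (Chinese hamster ovary).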

The nature of data set [3]: Oral bioavailability in rat at 5 mg/kg. The class given is ADME, organism-based. To be noted: in vivo. The gist of the method:
(§2)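 Rats were dosed intravenously at 2 mg/kg or orally at 5 mg/kg. Each parameter is the mean of experiments in three rats.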

The nature of data set [4]: Metabolic stability in mouse microsomes assessed as parent compound remaining incubated for 30 mins. In kind it is ADME, Microsome. As to conditions: read-out: Stabilty. The gist of the method: (§3)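 Mouse or human liver microsomes were incubated with the compound for 30 min. The read-out is the percentage of original compound remaining.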
Data set [5] in a line: AUC in rat at 2 mg/kg, iv. In kind it is ADME, organism-based. The arrangement: dose 2 mg/kg. As to conditions: in vivo. The method in brief: (§4)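 Rat pharmacokinetic study with separate intravenous (2 mg/kg) and oral (5 mg/kg) dosing arms; reported parameters are means from three rats per experiment.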
The nature of data set [6]: Half life in rat at 5 mg/kg, po. In kind it is ADME, organism-based. To be noted: in vivo. The method in brief: as §2
Data set [7] is described as follows: Volume of distribution at steady state in rat at 2 mg/kg, iv. In kind it is ADME, organism-based. As to conditions: in vivo, read-out: Vdss. The method in brief:
as §2

The nature of data set [8]: Clearance in rat at 2 mg/kg, iv. In kind it is ADME, organism-based. As to conditions: in vivo. The gist of the method: as §2
Data set [9] is described as follows: Cytotoxicity against mouse L929 cells. The class given is cell-based. The gist of the method: as §1
A short description of data set [10]: Cytotoxicity against mouse NIH/3T3 cells. In kind it is cell-based, NIH3T3. The gist of the method:
as §1

A short description of data set [11]: AUC in rat at 5 mg/kg, po. In kind it is ADME, organism-based. Further details: dose 5 mg/kg. As to conditions: in vivo. The method in brief: as §4
The next data set can be described thus: in vivo. To be noted: rat, po, 5 mg/kg.
A short description of data set [12]: Half life in rat at 2 mg/kg, iv. As to conditions: in vivo. In kind it is ADME, organism-based. The method in brief: as §2
Data set [13] is described as follows: Cytotoxicity against human HFL-1 cells. The class given is cell-based, HFL1. The method in brief:
as §1

Data set [14] is described as follows: Cytotoxicity against African green monkey Vero cells. As to conditions: chlorocebus sabaeus. The class given is cell-based. The gist of the method:
as §1

In data set [15] the target is Voltage-gated inwardly rectifying potassium channel KCNH2 (Homo sapiens, UniProt Q12809). Kind of data set: Modulation of human ERG.
Sequence of Voltage-gated inwardly rectifying potassium channel KCNH2 (Q12809 whole entry): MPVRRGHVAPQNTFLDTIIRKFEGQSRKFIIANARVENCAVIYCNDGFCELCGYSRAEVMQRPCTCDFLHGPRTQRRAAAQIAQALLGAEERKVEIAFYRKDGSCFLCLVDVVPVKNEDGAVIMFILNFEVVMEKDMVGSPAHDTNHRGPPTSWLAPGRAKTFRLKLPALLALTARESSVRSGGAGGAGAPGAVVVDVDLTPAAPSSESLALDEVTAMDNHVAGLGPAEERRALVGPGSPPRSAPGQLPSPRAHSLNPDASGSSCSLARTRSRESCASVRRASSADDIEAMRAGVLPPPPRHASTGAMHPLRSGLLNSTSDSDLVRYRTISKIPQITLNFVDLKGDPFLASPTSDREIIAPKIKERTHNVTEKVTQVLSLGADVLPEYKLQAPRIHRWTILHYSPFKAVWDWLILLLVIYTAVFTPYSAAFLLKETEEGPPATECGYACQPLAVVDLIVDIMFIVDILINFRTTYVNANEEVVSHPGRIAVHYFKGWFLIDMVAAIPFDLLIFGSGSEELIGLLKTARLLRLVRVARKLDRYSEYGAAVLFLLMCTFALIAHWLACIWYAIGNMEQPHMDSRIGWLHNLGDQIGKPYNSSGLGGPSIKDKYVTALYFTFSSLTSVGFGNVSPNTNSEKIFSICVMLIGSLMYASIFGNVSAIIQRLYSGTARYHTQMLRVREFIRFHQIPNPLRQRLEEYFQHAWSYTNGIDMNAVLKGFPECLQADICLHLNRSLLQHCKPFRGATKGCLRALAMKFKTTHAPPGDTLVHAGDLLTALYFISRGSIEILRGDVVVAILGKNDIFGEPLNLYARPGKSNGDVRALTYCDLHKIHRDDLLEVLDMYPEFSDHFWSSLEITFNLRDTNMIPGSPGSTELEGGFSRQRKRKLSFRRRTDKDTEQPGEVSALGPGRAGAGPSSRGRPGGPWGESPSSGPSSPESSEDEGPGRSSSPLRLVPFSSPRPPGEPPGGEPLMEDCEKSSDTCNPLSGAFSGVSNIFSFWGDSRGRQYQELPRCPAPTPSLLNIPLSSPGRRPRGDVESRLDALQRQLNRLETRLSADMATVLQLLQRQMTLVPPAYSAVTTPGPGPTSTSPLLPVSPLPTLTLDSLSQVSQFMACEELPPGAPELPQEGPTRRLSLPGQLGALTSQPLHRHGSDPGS
Data set [16] is described as follows: Cmax in rat at 5 mg/kg, po. In kind it is ADME, organism-based. The arrangement: route oral, dose 5 mg/kg. To be noted: in vivo. The gist of the method: as §2
Data set [17] can be described thus: Metabolic stability in human microsomes assessed as parent compound remaining incubated for 30 mins. The class given is ADME, Microsome. As to conditions: read-out: Stabilty. The gist of the method: as §3

Broadly, the IC50 is the concentration at which inhibition is half-maximal. Regarding `Oc1ccccc1CNc1ccc2ncnc(Nc3ccc(F)c(Cl)c3)c2c1`, the IC50 in data set [1] amounted to 3.6 µM.
The term CC50 denotes the concentration at which the toxic effect on the cells reaches its halfway point. `Fc1ccc(Nc2ncnc3ccc(NCc4cccc(C(F)(F)F)c4)cc23)cc1Cl`: the IC50 in data set [1] came out at 2.3 µM. The CC50 with Vero amounted to 9.2 µM.
Turning to `COc1cccc(CNc2ccc3ncnc(Nc4ccc(Br)cc4)c3c2)c1`, in [1], the IC50 was 7.4 µM. For the same compound, the CC50 in the data set with Vero is greater than 25 µM.
As for `COc1cccc(CNc2ccc3ncnc(Nc4ccc(F)c(Cl)c4)c3c2)c1`, the concentration for half-maximal inhibition (IC50) in data set [1] amounted to 5.6 µM. In addition, the CC50 with Vero is greater than 25 µM.
Take `N#Cc1cccc(C(=O)Nc2ccc3ncnc(Nc4ccc(F)c(Cl)c4)c3c2)c1`: the IC50 in data set [1] was greater than 25 µM.
Regarding `COc1cccc(CNc2ccc3ncnc(Nc4ccc(F)cc4)c3c2)c1`, the IC50 in [1] came to 22.7 µM. In the data set with Vero, the CC50 is greater than 25 µM.
For the compound `COc1cc2ncnc(Nc3ccc(F)c(Cl)c3)c2cc1NCc1cccc(C#N)c1`, the IC50 in data set [1] was 5.8 µM. The CC50 in the data set with Vero was determined as 13.2 µM.
With `CCCCN(CCCC)c1ccc2ncnc(Nc3ccc(F)c(Cl)c3)c2c1`, the IC50 in [1] was greater than 25 µM.
Broadly, the bioavailability is dose-corrected exposure relative to a reference, in per cent. The AUC is concentration integrated over time. What is called half-life is how long it takes for the measured level to halve. As a reminder, the clearance is a measure of how efficiently the substance is removed, as volume per time. A word on the Tmax: it is the time from dosing to the highest level. On to `N#Cc1cccc(CNc2ccc3ncnc(Nc4ccc(F)c(Cl)c4)c3c2)c1`, for which the CC50 in data set [2], in [9], in data set [10], in [13] and in [14] was greater than 100 µM in each case. Besides, the bioavailability in [3] is 21%. The remaining at 0.5 h in data set [4] stood at 60.7%; in data set [17] it was 56.4%. The area under the curve (AUC) was determined as 1110 ng·h/mL in data set [5] and 570 ng·h/mL in [11]. The figures for the half-life in data set [6] and in [12] were 330 min and 354 min, respectively. For the same compound, the IC50 in [1] turned out to be 0.157 µM. For the same compound, the Vd in [7] turned out to be 6.3 L/kg. In data set [8], this compound gave a clearance of 28.8 mL/min/kg. Besides, the Tmax in “in vivo” amounted to 2 h. The compound further yielded an Activity in data set [15] greater than 50 µM. Further, in data set [16], the Cmax came out at 0.2 µg/h.
As to `COc1ccccc1CNc1ccc2ncnc(Nc3ccc(F)c(Cl)c3)c2c1`, in data set [1], the IC50 was 3.8 µM. In the data set with Vero, the CC50 was greater than 25 µM.
The like results for `N#Cc1ccc(CNc2ccc3ncnc(Nc4ccc(F)c(Cl)c4)c3c2)cc1` were, in that order, 4.8 µM and greater than 25 µM.
For the compound `N#Cc1cccc(/C=C/C(=O)Nc2ccc3ncnc(Nc4ccc(F)c(Cl)c4)c3c2)c1`, the IC50 in data set [1] was greater than 25 µM.
In the case of `Fc1ccc(Nc2ncnc3ccc(NC4CCCCC4)cc23)cc1Cl`, the 50% inhibitory concentration (IC50) in data set [1] was found to be 15 µM. For the same compound, the CC50 with Vero was greater than 25 µM.
The matching figures for `COc1cccc(CNc2ccc3ncnc(Nc4cccc(Cl)c4)c3c2)c1`: greater than 25 µM and 23 µM.
The matching figures for `Fc1ccc(CNc2ccc3ncnc(Nc4ccc(F)c(Cl)c4)c3c2)cc1`: 4.6 µM and 14.4 µM.
On to `N#Cc1ccccc1CNc1ccc2ncnc(Nc3ccc(F)c(Cl)c3)c2c1`, for which the concentration for half-maximal inhibition (IC50) in data set [1] is greater than 25 µM. The CC50 with Vero was greater than 25 µM.
Take `COc1cccc(CNc2ccc3ncnc(Nc4ccc(C(F)(F)F)cc4)c3c2)c1`: the concentration for half-maximal inhibition (IC50) in data set [1] is 1.8 µM. Further, the CC50 in the data set on Vero is greater than 25 µM.
In the case of `NC(=O)c1cccc(CNc2ccc3ncnc(Nc4ccc(F)c(Cl)c4)c3c2)c1`, the IC50 in data set [1] is greater than 25 µM.
Turning to `N#Cc1ccc(CNc2ccc3ncnc(Nc4ccc(C(F)(F)F)cc4)c3c2)cc1`, the IC50 in [1] was 4.1 µM. Further, the CC50 in the data set with Vero is greater than 25 µM.
The like results for `N#Cc1cccc(CNc2ccc3ncnc(Nc4ccc(C(F)(F)F)cc4)c3c2)c1` were, in that order, 3.6 µM and greater than 25 µM.
Take `O=[N+]([O-])c1ccc(CNc2ccc3ncnc(Nc4ccc(F)c(Cl)c4)c3c2)cc1`: in data set [1], the IC50 was 2.7 µM. The CC50 in the data set on Vero was greater than 25 µM.
On to `O=[N+]([O-])c1cccc(CNc2ccc3ncnc(Nc4ccc(F)c(Cl)c4)c3c2)c1`, for which the IC50 in [1] is 6.1 µM. Also, the CC50 in the data set on Vero was greater than 25 µM.
As to `N#Cc1ccccc1CNc1ccc2ncnc(Nc3ccc(C(F)(F)F)cc3)c2c1`, the IC50 in data set [1] was greater than 25 µM. Further, the CC50 in the data set on Vero was greater than 25 µM.
For the compound `O=[N+]([O-])c1ccccc1CNc1ccc2ncnc(Nc3ccc(F)c(Cl)c3)c2c1`, in [1], the 50% inhibitory concentration (IC50) was 3.3 µM. For the same compound, in the data set with Vero, the cytotoxic concentration (CC50) is greater than 25 µM.
Turning to `CC(=O)Nc1ccc2ncnc(Nc3ccc(F)c(Cl)c3)c2c1`, the IC50 in [1] was greater than 25 µM.
Same read-out and setting: under `COc1cccc(CNc2ccc3ncnc(Nc4cccc(C(C)=O)c4)c3c2)c1` stands greater than 25 µM.
For `N#Cc1cccc(CNc2cc3c(Nc4ccc(F)c(Cl)c4)ncnc3cc2O)c1`, the IC50 in [1] was greater than 25 µM. In the data set with Vero, the half-maximal cytotoxic concentration (CC50) was greater than 25 µM.
On to `Fc1ccc(CNc2ccc3ncnc(Nc4ccc(F)c(Cl)c4)c3c2)cc1F`, for which, in data set [1], the IC50 worked out at 4.6 µM. For the same compound, in the data set with Vero, the CC50 was 23 µM.
As for `COc1cccc(CNc2ccc3ncnc(Nc4ccc(C#N)cc4)c3c2)c1`, the IC50 in data set [1] is greater than 25 µM. In the data set on Vero, the CC50 was greater than 25 µM.
In the case of `O=[N+]([O-])c1cccc(CNc2ccc3ncnc(Nc4ccc(C(F)(F)F)cc4)c3c2)c1`, the concentration for half-maximal inhibition (IC50) in data set [1] worked out at 3.7 µM. Further, in the data set on Vero, the half-maximal cytotoxic concentration (CC50) was greater than 25 µM.
The matching figures for `O=[N+]([O-])c1ccc(CNc2ccc3ncnc(Nc4ccc(C(F)(F)F)cc4)c3c2)cc1`: 3.3 µM and greater than 25 µM.
